Screening results deposited in PubChem by Johns Hopkins Ion Channel Center.
KCNQ1 block: human KCNQ1 channel inhibition. P51787. CHO-K1 KCNQ1, FluxOR thallium flux fluorescence; active compounds read high. B-score at 10 µM. hit rate 1.3% among 310,000. AID 2642;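 active means compounds whose thallium flux B-score, printed positive for inhibition, exceeds three library SD while starting fluorescence stays within three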;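 further: channel opened by potassium depolarization with thallium stimulus after 20 min compound exposure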
KCNK3 block: human KCNK3 channel inhibition, primary screen. B-score at 10 µM. CHO-KCNK3 thallium flux, FluxOR fluorescence; active compounds read low. hit rate 0.84% among 340,000. AID 602410;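 active means B-score under library mean minus 4 SD, starting fluorescence ratio at most library mean plus 5 SD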;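 further: more negative B-score means stronger inhibition of thallium flux through KCNK3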
Kir21 block: Kir2.1 (mouse) channel inhibition. AID 1672. hit rate 0.85% among 310,000. B-score at 10 µM. HEK293-Kir2.1, FluxOR thallium flux fluorescence; active compounds read low. P35561;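 active means fluorescence ratio B-score at or below minus 3 SD of library scores, with starting-brightness B-score within 2 SD, cut at about -4.2 in these data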;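 further: channel flux triggered by added potassium and thallium sulfate stimulus; B-score of peak minus minimum fluorescence over baseline after thallium stimulus; more negative B-score means stronger Kir2.1 block with less thallium influx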
hERG rescue: compounds protecting human hERG from proarrhythmic drug block; activation (rescue from dofetilide block), less the hit threshold, % at 10 µM; CHO-hERG, FluxOR thallium flux, dofetilide IC70 present; hit rate 0.51% among 310,000; Q12809;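 active means activation above the mean of controls blocked by dofetilide plus 5 SD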;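 further: thallium influx through hERG after potassium depolarization seen as dye fluorescence rise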
KCNQ1 act: potentiates or activates the human KCNQ1 potassium channel | AID 2648 | P51787 | CHO-K1 KCNQ1, thallium flux FluxOR fluorescence; active compounds read high | B-score at 10 µM | hit rate 0.35% among 310,000;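 active means fluorescence ratio B-score, a plate-corrected score, at least three library SD, with initial intensity B-score within 5 SD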
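System: Stable KCNQ1 CHO-K1 line | Incubation: 90 min dye loading and 20 min compound exposure, both at room temperature | Measure: Ratio B score | Medium: Assay buffer for compound exposure, DMSO matched across wells | Compound dosing: Single-concentration screen | Probe or stimulus: K+/Tl+ depolarizing stimulus | Measured by: Kinetic FluxOR fluorescence, 10 s baseline plus 110 s post-stimulus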
KCNK9 block: blocks the human KCNK9 two-pore domain potassium channel; AID 488922; B-score at 10 µM; Q9NPC2; hit rate 1.2% among 310,000; HEK293 KCNK9, FluxOR thallium flux fluorescence; active compounds read low;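 active means ratio B-score over 3 SD below the library mean, with starting fluorescence within 5 SD of its mean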;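 further: negative B-score means less thallium flux so channel inhibition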
Target sequence (Q9NPC2 whole entry, looked up, the tested form may be a part): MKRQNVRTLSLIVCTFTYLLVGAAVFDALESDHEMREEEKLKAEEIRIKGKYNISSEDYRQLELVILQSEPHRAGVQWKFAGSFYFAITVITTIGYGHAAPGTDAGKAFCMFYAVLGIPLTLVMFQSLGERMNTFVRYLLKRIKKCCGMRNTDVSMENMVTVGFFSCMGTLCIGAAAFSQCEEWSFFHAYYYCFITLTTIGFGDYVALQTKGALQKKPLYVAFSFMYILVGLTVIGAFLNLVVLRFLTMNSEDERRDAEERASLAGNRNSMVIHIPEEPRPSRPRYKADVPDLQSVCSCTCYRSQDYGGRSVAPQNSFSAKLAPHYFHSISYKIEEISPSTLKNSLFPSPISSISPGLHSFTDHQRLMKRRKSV
Of the large screens only hits and unclear results are named; the others gave an inactive call. In the library only some 3.8% were active in any assay of this set; here they are far more common.

CCOC(=O)c1c(-c2ccc(C)o2)csc1NC(=O)CSc1ncn[nH]1	none
CN(CCCNC(=O)c1cc2c(Cl)nc3ccccc3c2s1)Cc1ccccc1	Kir21 block -5
CC(C)C[C@@H](CO)NS(=O)(=O)c1cc(Cl)ccc1F	none (no result: KCNQ1 block, Kir21 block, hERG rescue, KCNQ1 act, KCNK9 block)
CC1=NN(c2ccccc2)C(=O)/C1=C/c1ccc(Cl)cc1	KCNQ1 block 8
CCOC(=O)C(=CNc1ccc(Oc2cncc(Cl)c2)nc1)C(=O)OCC	none
COc1ccc(CCNC(=O)c2cccc(S(=O)(=O)N3CCOCC3)c2)cc1OC	none (no result: KCNQ1 block, Kir21 block, hERG rescue, KCNQ1 act, KCNK9 block)
Cc1ccc(-c2nc(CN(CC3CCC3)CC3CCCO3)c(C)o2)s1 (centres undefined)	KCNK9 block -7.14
CC(C)(C)c1csc(N/N=C/c2cccnc2)n1	none
COc1ccc(Cl)cc1NC(=O)COC(=O)Cc1cc(OC)c(OC)c(OC)c1	none (no result: KCNQ1 block, Kir21 block, hERG rescue, KCNQ1 act, KCNK9 block)
CCC(c1nnnn1C(C)(C)C)N(Cc1cccs1)Cc1cc2cc(C)c(C)cc2n2nnnc12 (centres undefined)	KCNK9 block -14 (no result: KCNK3 block)
COc1ccccc1/C(C)=N/Oc1cc(N)cc([N+](=O)[O-])c1	none (no result: KCNQ1 block, Kir21 block, hERG rescue, KCNQ1 act, KCNK9 block)
CC(C)Cn1c(=O)c(C(=O)Nc2ccncc2)c(O)c2ccccc21	KCNQ1 block 8
COc1cc(CNC2CCCC2)cc(Cl)c1OCc1ccccc1F	Kir21 block -4.7
Cc1c(C(C)(C)C)s/c(=N/S(=O)(=O)c2ccccc2)n1C	none
O=[N+]([O-])c1ccc(N/N=C/C=C/c2ccco2)cc1	KCNK9 block -7.2
Cc1ccc(C(=O)OCC(=O)N2CC(C)CC(C)C2)cc1S(=O)(=O)N1CCOCC1 (centres undefined)	none
O=C(Nc1ccccc1N1CCN(c2ccc(F)cc2)CC1)C12CC3CC(CC(C3)C1)C2	KCNK9 block -7
COc1ccc(-c2c[n+](CC(=O)OC3CC(C)CCC3C(C)C)c3n2CCC3)cc1 (centres undefined)	Kir21 block -5.22
CN(C)CCNC(=O)/C(=C/c1ccc(-c2ccc(Cl)cc2Cl)o1)NC(=O)c1ccccc1	Kir21 block -5.6
Cc1ccccc1OCC(=O)N=Nc1c(O)n(C)c2ccccc12	KCNQ1 act 8
CN(C1=C(N2CCCCC2)C(=O)c2ccccc2C1=O)c1ccccc1	KCNK9 block -15
Oc1c(Br)cc(Cl)cc1C=Nc1ccc(N2CCOCC2)cc1	none
CCC(C(=O)Nc1ccncc1)c1ccccc1 (centres undefined)	none
COc1cccc(CNCc2ccco2)c1O	none
Cc1cc(Cl)ccc1OCC(=O)NNC(=O)C1CCN(c2ncnc3sc(C)c(C)c23)CC1	KCNK3 block -9.86 (no result: KCNQ1 block, Kir21 block, hERG rescue, KCNQ1 act, KCNK9 block)
CCN(CC)CCCNC(=O)c1cn(-c2cccc(OC)c2)c(=O)c2ccccc12	hERG rescue 5.0
CN1CCN(C(=O)CN(c2cccc(Br)c2)S(=O)(=O)c2ccccc2)CC1	none
OCC1(CCCc2ccccc2)CCN(Cc2ccc(F)cc2)CC1	Kir21 block -6.2
CN1CCN(S(=O)(=O)c2ccc(N(C)Cc3cccc(F)c3)nc2)CC1	none (no result: KCNQ1 block, Kir21 block, hERG rescue, KCNQ1 act, KCNK9 block)
COc1ccc(-c2c(C(F)(F)F)nn(C)c2NC(=O)CSCC(=O)O)cc1	none
CC(Oc1cccc(Cl)c1)C(=O)NCCCCc1ccccc1 (centres undefined)	Kir21 block -5.5
CCOC(=O)C1=C(C)NC(=O)NC1/C=C/c1ccccc1OC (centres undefined)	none
CC1(C)CC(=O)c2c(nn(-c3ccccc3)c2-c2ccncc2)C1	hERG rescue 7.1
Cc1ccc(S(=O)(=O)NCCC(=O)NNC(=O)c2ccccc2O)cc1C	none
COc1ccccc1C(CNC(=O)C(C)Oc1ccc(Br)cc1)N1CCCC1 (centres undefined)	Kir21 block -5.8
Cc1cc2nc3ccc(=[N+](C)C)cc-3sc2cc1N	KCNQ1 block 6
Cc1cccc(C)c1NC(=O)c1ccc(OCc2c(C)noc2C)cc1	none (no result: KCNQ1 block, Kir21 block, hERG rescue, KCNQ1 act, KCNK9 block)
C=CCN1C(=O)/C(=C/c2ccc(-c3ccc(F)cc3)o2)SC1=S	none
COc1ccc(NC(=O)C2(c3ccccc3)CCCC2)cc1	none
O=C(c1ccccc1)c1ccc(OCC(O)CNC2CCCc3ccccc32)cc1 (centres undefined)	Kir21 block -6.2
